Source: PubChem (Broad Institute)
E-sel inducer = induces E-selectin expression in human endothelial cells; HUVEC E-selectin immunofluorescence imaging; normalized: neutral wells 0, TNF-alpha wells 100; activation, % at 7.58 µM; hit rate 0.37% among 260,000; AID 686992;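 active = mean E-selectin-positive cell signal at least 10% of the positive control, reached in at least 60% of replicates, without over 20% cell loss; inconclusive = no rule given, readout overlaps actives, possibly toxicity-flagged; inactive = the rest, including those meeting only one limit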
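assay system = HUVEC, human umbilical vein endothelial cells | input = 3,000 HUVEC seeded per well | medium = EGM-2 growth medium on 0.1% gelatin-coated wells | dosing = one compound dose added by pin transfer | signal = immunofluorescence imaging | read-out basis = % PE-positive cells | control set = TNF-alpha, DMSO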
INS-1E GSIS act = GLuc luminescence reporter in INS-1E cells, primary screen for activators of glucose-dependent secretion of insulin | INS-1E GLuc reporter insulin secretion, 2-3 h | activation, % at 16.6 µM | hit rate 0.61% among 370,000;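 active = lowest replicate activation of at least 40%, so every replicate reaches that level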;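 also: 0% = median of neutral control wells and 100% = median of IBMX positive control wells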
RAD52 inh = inhibitors of human RAD52 DNA annealing | AID 651710 | inhibition, % at 18.7 µM | recombinant RAD52 DNA annealing, FRET fluorescence | hit rate 0.46% among 360,000 | P43351;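 active = every replicate showing at least 50% inhibition; inconclusive = mean inhibition at least 50% but not in every replicate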
Target sequence (P43351 whole entry, looked up): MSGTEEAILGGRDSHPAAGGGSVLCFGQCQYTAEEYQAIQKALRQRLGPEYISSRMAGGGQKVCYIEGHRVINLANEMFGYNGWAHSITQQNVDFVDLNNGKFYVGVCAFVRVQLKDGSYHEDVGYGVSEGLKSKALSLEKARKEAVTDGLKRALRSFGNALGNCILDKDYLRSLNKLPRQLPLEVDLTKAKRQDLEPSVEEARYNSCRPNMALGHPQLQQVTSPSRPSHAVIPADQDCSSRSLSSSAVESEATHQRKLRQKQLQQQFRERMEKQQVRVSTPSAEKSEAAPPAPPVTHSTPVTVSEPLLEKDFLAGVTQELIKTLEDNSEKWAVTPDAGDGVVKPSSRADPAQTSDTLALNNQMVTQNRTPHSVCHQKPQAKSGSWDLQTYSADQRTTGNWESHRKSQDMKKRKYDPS
AF4-AF9 inh = inhibitors of human MLL-AF4/AF9 interaction; P42568; AlphaScreen, biotin-AF4 peptide binding to FLAG-AF9; inhibition, % at 10 µM; hit rate 0.47% among 350,000; AID 651704;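 active = every replicate reaching a set inhibition limit, whatever the replicate mean, cut at about 25% in these data; inconclusive = mean inhibition reaches that limit but some replicates miss it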;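 also: 0% = plate neutral control median and 100% = total signal loss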
rRNA inh HTS = inhibitors of bacterial rRNA selective over humanized ribosomes. GFP signal change (wild-type ribosome), % (concentration not given with the values). E. coli WT GFP vs humanized-ribosome RFP mutants, fluorescence, 24 h; stronger effect = lower value; DMSO median 0, no signal -100. hit rate 1.6% among 350,000. AID 720706;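 active = significant combined selectivity score with lowered wild-type GFP, culture density cut under 30%, mutant RFP and density less affected; inactive = any of these conditions unmet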
RAD54 inh = blocks human RAD54 Holliday junction branch migration; Q92698; FAM/BHQ fluorescence; inhibition, % at 10.4 µM; hit rate 0.14% among 360,000; AID 602329;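 active = mean normalized replicate activity at least 40 and at least half of replicates scoring 40 or more; inconclusive = only one of the two criteria met; inactive = mean below 40 and under half of replicates reaching 40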;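 also: 0% = median of neutral control wells and 100% = median of positive control wells; inhibitors cause a drop in the FAM fluorescence signal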
The depositor's hits bear a star. Hits are enriched below; roughly 2.6% of the tested compounds scored in any of these assays.

Cc1cccc(C)c1NC(=O)NC1CCc2ccccc21 (centres undefined) was read as E-sel inducer 0.8, INS-1E GSIS act 119.3*, RAD52 inh -19.0, AF4-AF9 inh -0.9, rRNA inh HTS 13.2 and RAD54 inh 3.9.
For O=C([C@H]1[C@H](CO)[C@H]2Cn3c(ccc(C4=CCCCC4)c3=O)[C@@H]1N2Cc1nccs1)N1CCCCC1 the results were E-sel inducer 0.2, INS-1E GSIS act 4.1, RAD52 inh -1.7, AF4-AF9 inh 0.4, rRNA inh HTS -1.8 and RAD54 inh -4.5.
COc1ccc2c3c(n(C)c2c1)[C@H](CO)NCC31CN(CC2CCOCC2)C1 was read as E-sel inducer 0.2, INS-1E GSIS act 13.6, RAD52 inh 75.8*, AF4-AF9 inh 35.1* and rRNA inh HTS 4.2.
`O=C1Nc2ccccc2C1Cc1ccccn1` (centres undefined) gave E-sel inducer 48.3*, INS-1E GSIS act 2.5, RAD52 inh -17.4, AF4-AF9 inh -1.2 and rRNA inh HTS 21.6.
COc1ccc(C(=O)C2CCCN(C(=O)c3noc4c3CCCC4)C2)cc1F (centres undefined) was read as INS-1E GSIS act -10.7, RAD52 inh -6.1, AF4-AF9 inh 1.0, rRNA inh HTS -25.3* and RAD54 inh 11.4.
Screening COc1ccc2c3c([nH]c2c1)[C@@H](CO)N(C(C)=O)CC31CCN(C(=O)c2ccc3c(c2)OCO3)CC1 returned E-sel inducer -0.1, INS-1E GSIS act 8.4, RAD52 inh -2.3, AF4-AF9 inh 25.4* and rRNA inh HTS 2.2.
Screening CC(=O)Nc1nc(-c2ccc([N+](=O)[O-])cc2)cs1 returned E-sel inducer -2.0, INS-1E GSIS act 2.3, RAD52 inh -17.7, AF4-AF9 inh -0.2 and rRNA inh HTS 7.6.
Screening COc1ccc(C(CCNCc2ccc(N(C)C)cc2)c2ccccc2)cc1 (centres undefined) returned E-sel inducer -0.1, INS-1E GSIS act -42.6, RAD52 inh -31.9, AF4-AF9 inh 50.2*, rRNA inh HTS -28.4 and RAD54 inh 4.2.
`CCCN1C[C@@H](C)[C@H](OC)CN(C)C(=O)c2cc(NC(=O)c3ccc(F)cc3)ccc2OC[C@H]1C` gave E-sel inducer -0.2, INS-1E GSIS act -8.5, RAD52 inh 15.9, AF4-AF9 inh 0.9, rRNA inh HTS -5.4 and RAD54 inh -2.2.
Screening O=C(/C=C\c1ccccc1OC(=O)c1ccccc1F)c1cc2ccccc2o1 returned INS-1E GSIS act 0.0, RAD52 inh -13.5, AF4-AF9 inh 7.1, rRNA inh HTS -23.0* and RAD54 inh 2.1.
For Cc1cc(NS(=O)(=O)c2ccc(NC(=O)C(C)Oc3ccccc3Cl)cc2)no1 (centres undefined) the results were E-sel inducer -0.3, INS-1E GSIS act 59.0*, RAD52 inh -11.5, AF4-AF9 inh 6.8, rRNA inh HTS -11.3 and RAD54 inh -4.3.
Screening N#Cc1ccc(-c2csc(NC3=NCCCCC3)n2)cc1 returned E-sel inducer 44.2*, INS-1E GSIS act 9.6, RAD52 inh -11.0, AF4-AF9 inh -0.3 and rRNA inh HTS 4.0.
Screening CCOC(=O)c1c(CSC(=N)N)n(C)c2cc(Br)c(OC(C)=O)cc12 returned RAD52 inh 26.6, AF4-AF9 inh 11.0 and rRNA inh HTS -27.0*.
`CCOC(=O)c1nc(S(C)(=O)=O)ncc1N1CCOCC1` gave RAD54 inh -1.2.
For O=C(O)c1ccc(/C=N/Nc2nc3ccccc3[nH]2)cc1 the results were INS-1E GSIS act -1.0, RAD52 inh 0.0, AF4-AF9 inh -24.6, rRNA inh HTS 13.8 and RAD54 inh -0.1.
Screening COc1ccc2c3c(n(C)c2c1)[C@@H](CO)N(C)CC31CN(S(C)(=O)=O)C1 returned E-sel inducer -0.1, INS-1E GSIS act 18.5, AF4-AF9 inh 0.3 and rRNA inh HTS 5.2.
